# Most compounds without a hit are left out; they make up all but 2.6% or so of the library.
# RAD54 branch = RAD54 (human) branch migration inhibition; Q92698; RAD54 Holliday junction branch migration, FAM/BHQ fluorescence; inhibition, % at 10.4 µM; 360,000 compounds, 0.14% hits;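 active means mean normalized replicate activity at least 40 and at least half of replicates scoring 40 or more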;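 further: 0% = median of neutral control wells and 100% = median of positive control wells; inhibitors cause a drop in the FAM fluorescence signal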
# Target sequence (Q92698 whole entry, looked up): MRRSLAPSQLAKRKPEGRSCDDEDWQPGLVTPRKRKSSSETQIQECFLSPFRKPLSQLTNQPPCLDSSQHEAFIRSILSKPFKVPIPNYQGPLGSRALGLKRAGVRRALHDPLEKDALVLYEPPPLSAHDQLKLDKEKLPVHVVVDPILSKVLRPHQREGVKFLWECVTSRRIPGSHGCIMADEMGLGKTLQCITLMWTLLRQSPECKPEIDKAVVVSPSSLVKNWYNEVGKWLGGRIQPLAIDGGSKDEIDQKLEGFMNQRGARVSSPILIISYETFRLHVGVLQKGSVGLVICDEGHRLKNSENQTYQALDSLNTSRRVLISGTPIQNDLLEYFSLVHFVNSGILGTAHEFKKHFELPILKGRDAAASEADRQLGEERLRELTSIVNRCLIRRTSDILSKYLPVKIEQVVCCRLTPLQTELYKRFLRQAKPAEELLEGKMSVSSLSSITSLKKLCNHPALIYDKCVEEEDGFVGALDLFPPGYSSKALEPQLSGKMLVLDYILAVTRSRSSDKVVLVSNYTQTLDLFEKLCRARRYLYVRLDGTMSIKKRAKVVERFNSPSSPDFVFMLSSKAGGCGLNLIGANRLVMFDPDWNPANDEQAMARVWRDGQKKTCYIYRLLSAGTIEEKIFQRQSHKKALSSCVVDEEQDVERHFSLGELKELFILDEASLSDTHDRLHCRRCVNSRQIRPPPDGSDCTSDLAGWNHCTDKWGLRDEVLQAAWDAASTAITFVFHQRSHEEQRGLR
# MLL AF4-AF9 inh = blocks AF4 peptide binding to human AF9 | 350,000 compounds, 0.47% hits | AID 651704 | inhibition, % at 10 µM | AlphaScreen, biotin-AF4 peptide binding to FLAG-AF9 | P42568;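 active means every replicate reaching a set inhibition limit, whatever the replicate mean, cut at about 25% in these data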;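 further: 0% = plate neutral control median and 100% = total signal loss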
# E-selectin induc = E-selectin induction on HUVECs | HUVEC E-selectin immunofluorescence imaging; normalized: neutral wells 0, TNF-alpha wells 100 | AID 686992 | 260,000 compounds, 0.37% hits | activation, % at 7.58 µM;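 active means mean E-selectin-positive cell signal at least 10% of the positive control, reached in at least 60% of replicates, without over 20% cell loss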
#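 material = human umbilical vein endothelial cells (HUVEC), E-selectin induction | quantity = 3,000 cells/well | medium = EGM-2 growth medium on 0.1% gelatin-coated wells | technique = immunofluorescence imaging | read-out basis = % PE-positive cells | control set = TNF-alpha positive control, DMSO neutral control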
# GSIS activator = GLuc luminescence reporter in INS-1E cells, primary screen for activators of glucose-dependent secretion of insulin | INS-1E GLuc reporter insulin secretion, 2-3 h | activation, % at 16.6 µM | 370,000 compounds, 0.61% hits;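 active means lowest replicate activation of at least 40%, so every replicate reaches that level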;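 further: 0% = median of neutral control wells and 100% = median of IBMX positive control wells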
# rRNA inh HTS = inhibits bacterial ribosomal RNA function over humanized ribosomes. E. coli WT GFP vs humanized-ribosome RFP mutants, fluorescence, 24 h; stronger effect = lower value; DMSO median 0, no signal -100. GFP signal change (wild-type ribosome), % (no concentration beside the values). 350,000 compounds, 1.6% hits;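 active means significant combined selectivity score with lowered wild-type GFP, culture density cut under 30%, mutant RFP and density less affected; inactive means any of these conditions unmet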
# RAD52 inh = RAD52 (human) annealing inhibition; inhibition, % at 18.7 µM; P43351; recombinant RAD52 DNA annealing, FRET fluorescence; 360,000 compounds, 0.46% hits;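 active means every replicate showing at least 50% inhibition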
# * marks the source's active call; other numbers are inactive results; . = not tested or not shown.
SMILES,RAD54 branch,MLL AF4-AF9 inh,E-selectin induc,GSIS activator,rRNA inh HTS,RAD52 inh
Cc1ccc(C(=O)/C=C/C(=O)c2ccc(C)cc2)cc1,.,-2.6,-3.3,20.5,-23.9*,-7.2
O=C(CCn1ccc2cc(S(=O)(=O)N3CCCC3)ccc21)NCc1ccccc1,-20.4,6.1,.,-19.8,-4.7,4.4
CN1CCN(/N=C/c2ccc(-c3ccc([N+](=O)[O-])cc3Cl)o2)CC1,.,35.7*,-0.2,3.3,-13.3,0.7
COc1cccc(/C=N/Nc2nc3ccccc3[nH]2)c1O,-1.4,2.8,.,-11.9,-28.6,-13.1
CN(C(=O)c1ccc2c(c1)SC1=NS(=O)(=O)CCN12)C(c1ccccc1)c1ccccc1,.,.,.,93.4*,.,.
Cc1ccc(S(=O)(=O)N[C@@H]2C=C[C@H](CC(=O)NC3CCCCC3)O[C@H]2CO)cc1,5.4,-0.8,-0.3,2.3,0.5,-4.8
CC(=O)N1CCN(c2ccc(NCc3ccc(C)s3)cc2)CC1,3.8,27.4*,0.0,.,-0.3,5.3
O=C(N/N=C/c1cccc(Cl)c1Cl)Nc1ccccc1,-10.5,3.7,.,13.5,7.1,-3.5
CCn1cc(C(=O)NN)c(=O)c2cc(F)c(N3CCCCC3)cc21,-0.4,1.1,0.1,-19.1,-34.7,-4.3
C[C@@H]1CN([C@@H](C)CO)C(=O)c2cc(NC(=O)CCC(F)(F)F)ccc2O[C@H]1CN(C)S(=O)(=O)c1cn(C)cn1,-5.6,-4.2,-12.6,9.6,-1.2,16.4
C[C@@H]1CCCCO[C@@H](CN(C)C(=O)C2CCCCC2)[C@@H](C)CN([C@H](C)CO)C(=O)c2cc(NC(=O)c3ccncc3)ccc2O1,2.2,0.5,1.7,3.7,0.9,2.7
O=S(=O)(N[C@H]1CC[C@H](CCn2cc(-c3ccccc3F)nn2)O[C@@H]1CO)c1ccc(F)cc1,.,0.5,-0.2,-5.2,-7.2,-3.0
Cc1noc(C)c1NC(=O)Nc1ccc2c(c1)CC(=O)N([C@@H](C)CO)C[C@@H](C)[C@H](CN(C)Cc1ccccc1)O2,-6.2,3.9,0.7,7.5,2.7,4.6
Cc1ccccc1N=C(NO)c1nonc1N,.,0.7,-1.6,1.2,-29.2*,7.8
COCc1cn([C@H]2C[C@@H]3O[C@@H](CO)CC[C@@H]3O[C@@H]2CCc2ccc(-c3ccc(OC)cc3)cc2)nn1,.,0.0,.,.,.,5.7
O=C(Cc1csc(NC(=O)c2ccccc2)n1)NO,-4.7,4.2,.,57.2*,7.4,-4.6
O=C(CSc1nc2ccc([N+](=O)[O-])cc2[nH]1)NCCc1ccccc1,.,1.0,.,-44.5,-27.5*,4.7
CN(CCO)c1nc(N)c(C#N)c(CC#N)c1C#N,2.0,-7.4,-0.3,24.1,8.8,-88.8
Cc1ccc(NC(=O)CN2CCOCC2)c(Br)c1,-1.2,-0.5,-1.5,2.2,1.4,-10.1
C[C@@H]1CN([C@H](C)CO)C(=O)c2cc(NC(=O)CCN3CCOCC3)ccc2O[C@H]1CN(C)Cc1ccc(C(F)(F)F)cc1,11.1,1.0,13.8,2.2,-1.2,-24.4
C[C@@H]1CN([C@@H](C)CO)C(=O)c2ccccc2-c2ccccc2CO[C@@H]1CN(C)S(=O)(=O)CC(F)(F)F,-5.0,-4.2,-3.3,-15.5,-2.7,-11.9
COC(=O)c1ccc2nc(-c3ccccc3)c(Cc3ccc(C)cc3)n2c1,.,0.6,0.2,-7.9,-27.1*,-46.2
CCCNC(=O)[C@H]1[C@H](CO)[C@H]2Cn3c(cccc3=O)[C@H]2N1C(=O)CC1CC1,13.2,-0.1,0.3,6.6,3.1,-5.3
Cc1ccc(S(=O)(=O)Nc2cc(C)c(O)c(Sc3n[nH]c(C)n3)c2)cc1,1.0,2.7,.,-5.1,-42.8*,0.3
C[C@@H]1CN([C@H](C)CO)C(=O)c2cc(N(C)C)ccc2O[C@@H](C)CCCCO[C@@H]1CN(C)S(=O)(=O)c1cn(C)cn1,0.9,-1.6,-0.4,-2.8,-0.3,-21.8
COc1cccc(-c2nc(NCc3ccco3)c3ccccc3n2)c1O,6.2,.,.,75.6*,.,.
CNc1nc(N)c(C(=O)C(C)(C)C)s1,.,2.8,.,47.0*,7.8,-13.9
Cc1ccccc1CCN1CCCC(CN(C)C(=O)c2ccc3ncccc3c2)C1 (stereo unspecified),-3.0,3.3,68.3*,-2.7,-4.4,-1.6
